# Screening results as filed in PubChem.
# Shown are actives, neighbours in structure and some others; about 2% of the full set was active somewhere.
# MBD2 DNA inh: inhibitors of human MBD2 binding to methylated oligonucleotide. Q9UBB5. TR-FRET. inhibition, % at 4.4 µM. 370,000 tested, 0.31% active; in the data active = inhibition above about 13%
# LEDGF integ inh: blocks HIV-1 LEDGF/p75-dependent DNA integration | TR-FRET IN-LEDGF/p75 DNA integration, Eu/Cy5 | inhibition, % at 3.7 µM | 370,000 tested, 0.64% active;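 active = inhibition above the screen-wide mean plus 3 SD, cut at about 13% in these data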;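 note: signal is the Cy5 over europium emission ratio at 671 and 618 nm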
# TDP2 inh: blocks human TDP2 phosphodiesterase activity | O95551 | recombinant TDP2, T5PNP hydrolysis, p-nitrophenol absorbance 415 nm | inhibition, % at 12.8 µM | 370,000 tested, 0.34% active;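 active = inhibition above the mean of all tested compounds plus 3 SD, set per campaign, cut at about 25% in these data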
# Target sequence (O95551 whole entry, looked up): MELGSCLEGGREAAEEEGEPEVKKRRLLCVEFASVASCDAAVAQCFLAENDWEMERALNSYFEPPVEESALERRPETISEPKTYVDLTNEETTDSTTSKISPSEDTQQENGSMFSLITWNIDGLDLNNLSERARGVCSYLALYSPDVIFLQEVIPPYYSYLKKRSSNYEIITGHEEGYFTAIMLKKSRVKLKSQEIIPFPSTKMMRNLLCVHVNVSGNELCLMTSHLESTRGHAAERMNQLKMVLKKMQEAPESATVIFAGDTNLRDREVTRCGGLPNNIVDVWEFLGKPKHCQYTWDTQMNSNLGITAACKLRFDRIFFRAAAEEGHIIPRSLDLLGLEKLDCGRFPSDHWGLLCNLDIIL
#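 Material: recombinant human TDP2; quantity: TDP2 enzyme at 120 nM final; medium: Tris-HCl pH 7.5 with MgCl2; compound: single concentration, 12.8 µM nominal, with 1% DMSO; incubation: 2 h enzyme incubation at 37 °C; signal: epi absorbance; measure: percent inhibition; benchmarks: high control without enzyme, low control DMSO plus TDP2; repeats: singlicate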
# UHRF1 MBD2 ctr: UHRF1 methyl-DNA binding inhibition; Q96T88; UHRF1 binding to methylated oligo, TR-FRET; inhibition, % at 4.4 µM; 370,000 tested, 0.75% active; in the data active = inhibition above about 21%;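 note: UHRF1 SRA domain binding a hemimethylated CpG hairpin DNA probe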
# ASAP1 inh: ASAP1 ArfGAP inhibition; ASAP1-stimulated ARF1 GTP hydrolysis, GDP FP detection; inhibition, % at 16.5 µM; 360,000 tested, 0.19% active; in the data active = inhibition above about 25%
# ARFGAP1 inhibitor: inhibitors of rat ARFGAP1; inhibition, % at 16.5 µM; 360,000 tested, 0.26% active; Q62848; Arfgap1-stimulated ARF1 GTP hydrolysis, GDP FP detection;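 active = inhibition above a per-plate limit, mean inhibition of low control wells plus 3 SD, cut at about 25% in these data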
#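 Material: rat Arfgap1 catalytic domain, aa 1-136; also added: human ARF1(Δ1-17)-GTP substrate; compound dosing: one concentration, 16.5 µM, DMSO 1.26%; incubation: GTP hydrolysis reaction 2 h at 25 °C; measured by: Tracer-displacement fluorescence polarization with EDTA stop, 620/688 nm; evaluation: % inhibition from polarization; repeats: one replicate per compound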
# IN multimer up: activates HIV-1 integrase multimerization in LEDGF counter-screen; shares compounds with LEDGF integ inh; TR-FRET HIV-1 integrase multimerization, biochemical; activation, % at 7.7 µM; 2,000 tested, 17% active; AID 1053131; in the data active = activation above about 8.9%
# TRFRET interf: counter-screen for LEDGF/p75 integration inhibitors: TR-FRET optical interference. 2,000 tested, under 10 active. AID 1053135. inhibition, % at 7.7 µM. shares compounds with LEDGF integ inh. TR-FRET optical interference counterscreen, HIV-1 IN multimerization;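 active = inhibition above the mean over all tested compounds plus 3 SD, which no compound reached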
# IN-LEDGF confirm: LEDGF/p75-dependent HIV-1 integration inhibition, confirmation | shares compounds with LEDGF integ inh | TR-FRET LEDGF/p75-dependent HIV-1 integration, biochemical | inhibition, % at 3.7 µM | 2,000 tested, 36% active | AID 1053136; in the data active = inhibition above about 14%
# A number is an active result; . = inactive; / = not tested or not shown.
SMILES,MBD2 DNA inh,LEDGF integ inh,TDP2 inh,UHRF1 MBD2 ctr,ASAP1 inh,ARFGAP1 inhibitor,IN multimer up,TRFRET interf,IN-LEDGF confirm
O=C(Cn1nc(-c2ccccc2)ccc1=O)NCCc1cccc(F)c1,.,.,.,.,/,/,/,/,/
CO/N=C(\C(=O)N[C@@H]1C(=O)N2C(C(=O)O)=C(COC(N)=O)CS[C@H]12)c1ccco1,.,14.4,.,25.4,.,.,.,.,15.7
O=C1C(=Cc2cccc(O)c2O)SC(=S)N1CCCN1CCOCC1,.,24,.,.,.,.,18,.,.
O=C1CC(c2ccco2)CC(O)=C1C=NCC1NCCc2ccccc21 (centres undefined),.,23,.,.,.,.,.,.,.
CC(=O)Nc1ccc(NC(=O)c2cc(=O)c3ccc(C)cc3o2)cc1,.,.,.,.,.,.,/,/,/
O=C(Nc1ccc(C(=O)O)cc1)/C(=C\c1ccco1)NC(=O)c1ccccc1Cl,.,17,.,.,.,.,.,.,.
O=C(Nc1ccc2c(c1)oc1ccc(S(=O)(=O)N3CCCC3)cc12)C1CC1,.,24.2,.,.,.,.,.,.,.
O=C(N/N=C/c1cccnc1)c1cc(-c2cccs2)nc2ccccc12,.,.,.,.,.,.,/,/,/
COc1cc(C=Nn2c(-c3cc(C)[nH]n3)n[nH]c2=S)cc(Br)c1O,.,.,.,.,/,/,/,/,/
COc1ccc(-c2cc(-c3nnc4sc(-c5cccs5)nn34)[nH]n2)cc1,.,.,.,.,/,/,/,/,/
Clc1ccc2nc(-c3ccccc3)c(Cc3ccccc3)n2c1,.,27.2,.,.,.,.,.,.,.
C=CCNC(=S)N1N=C(c2ccco2)CC1c1ccco1 (centres undefined),.,17.3,.,.,.,.,.,.,.
COc1cc(-c2csc(N3CCC(C(N)=O)CC3)n2)cc(OC)c1OC,.,.,.,.,/,/,/,/,/
N=C1C(c2nc(-c3ccc(Br)cc3)cs2)=C(O)CN1NC(=O)c1ccc([N+](=O)[O-])cc1,.,.,.,.,.,.,/,/,/
COc1cc(OC)cc(C(C)c2ccc(C)cc2)c1 (centres undefined),.,.,.,.,/,/,/,/,/
Cc1[nH]cnc1/C=N\NC(=O)c1cccc(S(=O)(=O)N(C)C)c1,.,.,.,.,/,/,/,/,/
O=C(OCc1cn(Cc2ccccc2)nn1)N1CCOCC1,.,.,.,.,/,/,/,/,/
COC(=O)[C@H]1C[C@H]2[C@@H]3CC[C@H]4C[C@@H](OC)CC[C@]4(C)[C@H]3CC[C@]2(C)[C@@]2(CCCO2)O1,.,49,.,.,.,.,.,.,.
O=C(O)c1cc(Cl)ccc1-c1ccc(/C=C/c2cc(C(F)(F)F)[nH]c(=O)n2)o1,.,17,.,.,.,.,.,.,.
S=C(NCCc1ccccc1)N1CCOCC1,.,.,.,.,.,.,/,/,/
O=C1C(=Cc2ccco2)C(=O)c2ccccc21,.,14,.,.,.,.,.,.,.
O=[N+]([O-])c1cc(Br)c(O)c(C=Nc2ccc(N3CCOCC3)cc2)c1,.,25.5,.,.,.,.,8.9,.,15.0
CN(Cc1ccccc1)C(=O)OCc1cn(Cc2ccc(C(F)(F)F)cc2)nn1,.,.,.,.,/,/,/,/,/
COc1ccc(Cn2ccc3ccc(-c4ccc5ccn(C(=O)C6CC6)c5c4)cc32)cc1,.,.,.,.,/,/,/,/,/
Cc1ccc(Cc2c(-c3ccc(Br)cc3)nc3ccc(Cl)cn23)cc1,.,14.2,.,.,.,.,.,.,.
C=CCNC(=O)CN(C(=O)c1ccncn1)c1cccc(Br)c1,.,.,.,.,/,/,/,/,/
Cc1ccc(CSc2ccc3nnc(-c4cccnc4)n3n2)cc1,.,14,.,.,.,.,.,.,.
